Data from ChEMBL document CHEMBL4052637, “Discovery and Characterization of R/S-N-3-Cyanophenyl-N'-(6-tert-butoxycarbonylamino-3,4-dihydro-2,2-dimethyl-2H-1-benzopyran-4-yl)urea, a New Histone Deacetylase Class III Inhibitor Exerting Antiproliferative Activity against Cancer Cell Lines” (J Med Chem, 2017).
Calls of active or inactive are those of the source. The calls are words filed in the database; no cut-off is given here.

Tests used:
[1] = Potency index, ratio of EX-527 IC50 to test compound IC50 for human U373 cells; format: functional, U-373MG ATCC
[2] = target: T1, NAD-dependent protein deacetylase sirtuin-1 (Homo sapiens) (UniProt Q96EB6); assay: Inhibition of SIRT1 in human Hs683 cells assessed as increase of histone H3K56 acetylation at 10 to 25 after 8 to 24 hrs by Western blotting method; format: cell-based
T1 sequence (whole entry): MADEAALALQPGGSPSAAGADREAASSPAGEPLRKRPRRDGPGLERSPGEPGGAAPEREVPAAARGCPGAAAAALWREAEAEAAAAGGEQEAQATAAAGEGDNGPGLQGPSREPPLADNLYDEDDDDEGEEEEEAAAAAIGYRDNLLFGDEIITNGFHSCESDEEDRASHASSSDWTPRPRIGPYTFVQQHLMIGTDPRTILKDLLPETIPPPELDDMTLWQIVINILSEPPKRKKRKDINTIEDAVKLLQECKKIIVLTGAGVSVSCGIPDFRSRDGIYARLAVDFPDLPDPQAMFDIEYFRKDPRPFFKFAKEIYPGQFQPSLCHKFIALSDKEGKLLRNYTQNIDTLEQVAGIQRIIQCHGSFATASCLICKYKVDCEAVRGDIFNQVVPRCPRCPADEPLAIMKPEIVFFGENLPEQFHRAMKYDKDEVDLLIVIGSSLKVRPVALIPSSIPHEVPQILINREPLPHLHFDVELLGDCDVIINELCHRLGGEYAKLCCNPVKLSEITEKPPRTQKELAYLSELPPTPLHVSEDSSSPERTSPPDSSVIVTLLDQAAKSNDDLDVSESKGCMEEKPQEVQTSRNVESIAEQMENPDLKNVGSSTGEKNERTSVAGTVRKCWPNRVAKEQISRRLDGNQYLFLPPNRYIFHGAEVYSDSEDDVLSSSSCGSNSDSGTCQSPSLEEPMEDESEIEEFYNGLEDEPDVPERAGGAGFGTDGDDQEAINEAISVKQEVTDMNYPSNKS
How it was run: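 Cells treated with the compound, then histone H3K56 acetylation assessed by Western blot on histone extracts; histone H1 or Coomassie staining as loading control.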

[3] = system: NCI-H460; assay: Growth inhibition of human NCI-H460 cells after 48 hrs by SRB assay; format: functional; conditions: NCI-H460, 48 h
[4] = target: T2, NAD-dependent protein deacetylase sirtuin-2 (Homo sapiens) (UniProt Q8IXJ6); assay: Inhibition of SIRT2 in human Hs683 cells assessed as increase of alpha-tubulin acetylation after 8 hrs by Western blotting method; format: cell-based
T2 sequence (whole entry): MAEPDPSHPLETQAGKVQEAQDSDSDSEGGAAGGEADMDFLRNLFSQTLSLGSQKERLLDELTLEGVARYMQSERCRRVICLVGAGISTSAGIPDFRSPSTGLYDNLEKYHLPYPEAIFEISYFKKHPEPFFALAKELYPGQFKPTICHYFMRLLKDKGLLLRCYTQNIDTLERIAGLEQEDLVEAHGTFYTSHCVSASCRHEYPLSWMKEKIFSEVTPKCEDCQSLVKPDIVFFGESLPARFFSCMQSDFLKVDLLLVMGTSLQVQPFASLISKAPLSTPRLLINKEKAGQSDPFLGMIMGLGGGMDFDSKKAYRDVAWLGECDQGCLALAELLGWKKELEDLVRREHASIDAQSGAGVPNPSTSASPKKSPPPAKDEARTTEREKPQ

[5] = system: UACC-257; assay: Growth inhibition of human UACC257 cells after 48 hrs by SRB assay; format: functional; conditions: UACC-257, 48 h
[6] = Induction of senescence in human U373 cells at 5 uM after 6 days by beta-galactosidase assay relative to control; format: functional, U-373MG ATCC
How it was run: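 Cells were kept 6 days in medium containing 5 μM compound or DMSO vehicle, then stained for senescence-associated β-galactosidase activity. Blue-stained cells were counted and expressed as a percentage of total cells counted. Two independent experiments.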

[7] = system: Hs 683; assay: Cell cycle arrest in human Hs683 cells assessed as accumulation at G1 phase at IC50 after 24 to 48 hrs by propidium iodide staining-based flow cytometry; format: functional
How it was run: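 Cells were exposed to compound at the IC50 for each line from the 72 h MTT assay, or to a reference HDAC inhibitor at 2 μM. Cell cycle distribution was analyzed after 24 and 48 h. Results are mean ± SD of three independent experiments, with p values against control cells.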

[8] = system: NCI-H226; assay: Growth inhibition of human NCI-H226 cells after 48 hrs by SRB assay; format: functional; conditions: NCI-H226, 48 h
[9] = system: MOLT-4; assay: Growth inhibition of human MOLT4 cells after 48 hrs by SRB assay; format: functional; conditions: MOLT-4, 48 h
[10] = system: HOP-92; assay: Growth inhibition of human HOP92 cells after 48 hrs by SRB assay; format: functional; conditions: HOP-92, 48 h
[11] = system: HOP-62; assay: Growth inhibition of human HOP62 cells after 48 hrs by SRB assay; format: functional; conditions: HOP-62, 48 h
[12] = system: Hs 683; assay: Inhibition of spheroid forming capacity of human Hs683 cells assessed as decrease in surface area of tumor spheroids at 5 to 10 uM treated for 24 hrs measured after 96 hrs by bright field microscopic method; format: functional, cell-based
How it was run: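 Spheroids formed from 1 × 10^3 cells in 25 μL. Cells were pretreated 24 h with compound then left untreated 96 h, or untreated spheroids were cultured 96 h with compound. Surface measured from bright-field images; volume in voxels from 3D plots after image segmentation. Mean ± SD of three independent experiments.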

[13] = system: Hs 683; assay: Cytostatic activity against human Hs683 cells at 10 uM after 72 hrs by quantitative videomicroscopy relative to control; format: functional
How it was run: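 Cells were grown in 25 cm2 flasks, and phase-contrast images were recorded every 4 min over 72 h, in triplicate. Global growth is cell count on the last image divided by cell count on the first, at 24, 48 and 72 h. The GGR index is treated GG divided by control GG.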

[14] = system: A498; assay: Growth inhibition of human A498 cells after 48 hrs by SRB assay; format: functional; conditions: A498, 48 h
[15] = target: T3, NAD-dependent protein deacetylase sirtuin-2 (Homo sapiens, UniProt Q8IXJ6); assay: Inhibition of N-terminal His-tagged recombinant human SIRT-2 expressed in Escherichia coli using Fluor-de-Lys-SIRT1 as substrate after 15 mins by fluorescence assay
T3 sequence (Q8IXJ6 whole entry): T2 sequence (whole entry)

[16] = system: T98G; assay: Antiproliferative activity against human T98G cells after 72 hrs by MTT assay; format: functional, cell-based
How it was run: (§1)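 MTT assay: cells in RPMI 1640 with 10% heat-inactivated FCS at 37 °C and 5% CO2 were seeded 24 h before treatment. They were exposed 72 h to compound at 0.01–100 μM, with DMSO as solvent.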

[17] = system: NCI-H23; assay: Growth inhibition of human NCI-H23 cells after 48 hrs by SRB assay; format: functional; conditions: NCI-H23, 48 h
[18] = system: HCT-116; assay: Antiproliferative activity against p53 knock out human HCT116 cells after 72 hrs by MTT assay; format: functional, cell-based; how it was run: as §1
[19] = system: SK-OV-3; assay: Growth inhibition of human SKOV3 cells after 48 hrs by SRB assay; format: functional; conditions: SK-OV-3, 48 h
[20] = target: T2, NAD-dependent protein deacetylase sirtuin-2 (Homo sapiens); assay: Inhibition of SIRT2 in human U373 cells assessed as increase of alpha-tubulin acetylation at 10 uM after 8 hrs by Western blotting method relative to control; format: cell-based

CC(C)(C)OC(=O)Nc1ccc2c(c1)C(NC(=O)Nc1cccc(C#N)c1)CC(C)(C)O2 (stereo not given)
Ratio IC50 [1]: 20 | inhibition [2]: Active | GI50 [3]: 3.02 µM | inhibition [4]: Dose-dependent effect | GI50 [5]: 0.871 µM | Activity [6]: 18.2% | Activity [7]: Active | GI50 [8]: 2 µM | GI50 [9]: 2.09 µM | GI50 [10]: 0.776 µM | GI50 [11]: 5.01 µM | inhibition [12]: Active | Activity [13]: >=50% | GI50 [14]: 7.08 µM | IC50 [15]: 4.2 µM | IC50 [16]: 14 µM | GI50 [17]: 1.12 µM | Activity [18]: Active | GI50 [19]: 9.12 µM | fold change (FC) [20]: 8.6
